Calls of active or inactive are those of the source. The calls are words filed in the database; no cut-off is given here.
Legend:
HCT-116 [1] = test: Induction of apoptosis in human HCT116 cells assessed as live cells at 8 uM after 48 hrs by Annexin V-FITC/propidium iodide staining based flow cytometry (reference value: 88.7%); format: functional
[2] = Cell cycle arrest in human HCT116 cells assessed as S phase accumulation at 3 uM after 48 hrs by Annexin V-FITC/propidium iodide staining based flow cytometry (reference value: 28.43%); format: functional; settings: HCT-116
HCT-116 [3] = test: Induction of apoptosis in human HCT116 cells assessed as early apoptotic cells at 0.1 uM after 48 hrs by Annexin V-FITC/propidium iodide staining based flow cytometry (reference value: 3.8%); format: functional
Summary of the method: (§1)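 HCT116 seeded at 2×10^5 cells/well, cultured 6 h, then treated 48 h at 0.1, 0.5, 1, 4, 8 or 16 µM; DMSO (0.1%) served as vehicle. Cells washed twice in cold PBS, resuspended in binding buffer with FITC Annexin V and PI for 15 min at RT in the dark, diluted, and run on flow cytometry within 1 h.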

[4] = Cytotoxicity against human HepG2 cells after 72 hrs by CCK-8 assay; format: functional, cell-based; settings: HepG2, 72 h
Summary of the method: (§2)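 Cells kept in RPMI 1640 with 10% heat-inactivated fetal calf serum and 1% streptomycin/penicillin at 37 °C, 5% CO2. After compound exposure, CCK-8 was added and cells were incubated 4 h at 37 °C, then absorbance was read at 450 nm. Viability is relative to untreated cells (100%). IC50 comes from nonlinear regression, mean of three separate determinations. Single-concentration screen at 20 µM.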

[5] = Cytotoxicity against human L02 cells assessed as growth inhibition at 20 uM after 72 hrs by CCK-8 assay; format: toxicity, cell-based; settings: read-out: GI; summary of the method: as §2
[6] = Cytotoxicity against human SK-BR-3 cells after 72 hrs by CCK-8 assay; format: functional, cell-based; settings: SK-BR-3, 72 h; summary of the method: as §2
HCT-116 [7] = test: Induction of apoptosis in human HCT116 cells assessed as necrotic cells at 8 uM after 48 hrs by Annexin V-FITC/propidium iodide staining based flow cytometry (reference value: 0.8%); format: functional
HCT-116 [8] = test: Inhibition of TrxR in human HCT116 cells after 3 hrs by DTNB assay; format: cell-based
Summary of the method: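 HCT116 cells plated at 4 × 10⁵ cells/well in six-well plates and incubated with or without compound for 3 h. Total protein extracted and quantified. Cellular TrxR activity measured by a DTNB-based kit with absorbance read at 412 nm.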

HCT-116 [9] = test: Induction of apoptosis in human HCT116 cells assessed as early apoptotic cells at 16 uM after 48 hrs by Annexin V-FITC/propidium iodide staining based flow cytometry (reference value: 3.8%); format: functional; summary of the method: as §1
[10] = Cytotoxicity against human L02 cells after 72 hrs by CCK-8 assay; format: toxicity, cell-based; summary of the method: as §2
HCT-116 [11] = test: Induction of apoptosis in human HCT116 cells assessed as late apoptotic cells at 0.5 uM after 48 hrs by Annexin V-FITC/propidium iodide staining based flow cytometry (reference value: 6.7%); format: functional
[12] = Cell cycle arrest in human HCT116 cells assessed as G1 phase accumulation at 1 uM after 48 hrs by Annexin V-FITC/propidium iodide staining based flow cytometry (reference value: 40.83%); format: functional; settings: HCT-116
HCT-116 [13] = test: Induction of apoptosis in human HCT116 cells assessed as late apoptotic cells at 16 uM after 48 hrs by Annexin V-FITC/propidium iodide staining based flow cytometry (reference value: 6.7%); format: functional
HCT-116 [14] = test: Induction of apoptosis in human HCT116 cells assessed as activation of cleaved caspases 3 after 9 hrs by Western blot method; format: functional, cell-based
Summary of the method: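 HCT116 plated at 4×10^5 cells/well and incubated with or without compound for 9 h. Protein then extracted and run on 12% SDS-PAGE western blot probed with anti-cleaved caspase 3, anti-caspase 3, anti-Bax and anti-Bcl-2.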

HCT-116 [15] = test: Induction of apoptosis in human HCT116 cells assessed as early apoptotic cells at 8 uM after 48 hrs by Annexin V-FITC/propidium iodide staining based flow cytometry (reference value: 3.8%); format: functional
HCT-116 [16] = test: Induction of apoptosis in human HCT116 cells assessed as necrotic cells at 4 uM after 48 hrs by Annexin V-FITC/propidium iodide staining based flow cytometry (reference value: 0.8%); format: functional
HCT-116 [17] = test: Induction of apoptosis in human HCT116 cells assessed as early apoptotic cells at 0.5 uM after 48 hrs by Annexin V-FITC/propidium iodide staining based flow cytometry (reference value: 3.8%); format: functional; summary of the method: as §1
[18] = Cell cycle arrest in human HCT116 cells assessed as G1 phase accumulation at 4 uM after 48 hrs by Annexin V-FITC/propidium iodide staining based flow cytometry (reference value: 40.83%); format: functional; settings: HCT-116
[19] = Cell cycle arrest in human HCT116 cells assessed as S phase accumulation at 4 uM after 48 hrs by Annexin V-FITC/propidium iodide staining based flow cytometry (reference value: 28.43%); format: functional; settings: HCT-116
[20] = Cell cycle arrest in human HCT116 cells assessed as sub-G1 phase accumulation at 4 uM after 48 hrs by Annexin V-FITC/propidium iodide staining based flow cytometry (reference value: 4.36%); format: functional; settings: HCT-116
[21] = Cytotoxicity against human Saos2 cells after 72 hrs by CCK-8 assay; format: functional, cell-based; settings: SAOS-2, 72 h; summary of the method: as §2
[22] = Cell cycle arrest in human HCT116 cells assessed as sub-G1 phase accumulation at 0.1 uM after 48 hrs by Annexin V-FITC/propidium iodide staining based flow cytometry (reference value: 4.36%); format: functional; settings: HCT-116
HCT-116 [23] = test: Induction of apoptosis in human HCT116 cells assessed as necrotic cells at 0.5 uM after 48 hrs by Annexin V-FITC/propidium iodide staining based flow cytometry (reference value: 0.8%); format: functional
[24] = Cytotoxicity against human HL60 cells after 72 hrs by CCK-8 assay; format: functional, cell-based; settings: HL-60, 72 h; summary of the method: as §2
[25] = Cell cycle arrest in human HCT116 cells assessed as G1 phase accumulation at 2 uM after 48 hrs by Annexin V-FITC/propidium iodide staining based flow cytometry (reference value: 40.83%); format: functional; settings: HCT-116
[26] = Cell cycle arrest in human HCT116 cells assessed as sub-G1 phase accumulation at 0.5 uM after 48 hrs by Annexin V-FITC/propidium iodide staining based flow cytometry (reference value: 4.36%); format: functional; settings: HCT-116
[27] = Cell cycle arrest in human HCT116 cells assessed as G1 phase accumulation at 0.5 uM after 48 hrs by Annexin V-FITC/propidium iodide staining based flow cytometry (reference value: 40.83%); format: functional; settings: HCT-116
[28] = Cytotoxicity against human MDA-MB-231 cells assessed as growth inhibition at 20 uM after 72 hrs by CCK-8 assay; format: functional; settings: MDA-MB-231, 72 h, read-out: GI; summary of the method: as §2
[29] = Cell cycle arrest in human HCT116 cells assessed as sub-G1 phase accumulation at 2 uM after 48 hrs by Annexin V-FITC/propidium iodide staining based flow cytometry (reference value: 4.36%); format: functional; settings: HCT-116
[30] = Cytotoxicity against human HL60 cells assessed as growth inhibition at 20 uM after 72 hrs by CCK-8 assay; format: functional; settings: HL-60, 72 h, read-out: GI; summary of the method: as §2
[31] = Cell cycle arrest in human HCT116 cells assessed as S phase accumulation at 1 uM after 48 hrs by Annexin V-FITC/propidium iodide staining based flow cytometry (reference value: 28.43%); format: functional; settings: HCT-116

CC(C)(C)OC(=O)/C=C1/C(=O)Nc2ccccc21
Activity (HCT-116 [1]): 78.4% | Activity [2]: 30.1% | Activity (HCT-116 [3]): 3.2% | IC50 [4]: 4.64 µM | inhibition at 72 h, 20 µM [5]: 64.1% | IC50 [6]: 3.42 µM | Activity (HCT-116 [7]): 0.8% | inhibition (HCT-116 [8]): Dose-dependent effect | Activity (HCT-116 [9]): 2.7% | IC50 at 72 h [10]: 2.45 µM | Activity (HCT-116 [11]): 7.5% | Activity [12]: 25.4% | Activity (HCT-116 [13]): 69.1% | Activity (HCT-116 [14]): Active | Activity (HCT-116 [15]): 7.1% | Activity (HCT-116 [16]): 0.7% | Activity (HCT-116 [17]): 2.9% | Activity [18]: 26.2% | Activity [19]: 22.8% | Activity [20]: 35.7% | IC50 [21]: 6.11 µM | Activity [22]: 1.27% | Activity (HCT-116 [23]): 0.6% | IC50 [24]: 2.45 µM | Activity [25]: 40.9% | Activity [26]: 0.25% | Activity [27]: 40.9% | inhibition of growth at 20 µM [28]: 87.6% | Activity [29]: 3.42% | inhibition of growth at 20 µM [30]: 94.5% | Activity [31]: 34.3%
